Results as given in ChEMBL document CHEMBL5143728, “Next-Generation Diprovocims with Potent Human and Murine TLR1/TLR2 Agonist Activity That Activate the Innate and Adaptive Immune Response” (J Med Chem, 2022).

Legend:
Toll-like receptor 1/2 = Toll-like receptor 1/2 (Homo sapiens, UniProt O60603+Q15399); assay: Agonist activity at TLR1/TLR2 in human THP-1 derived macrophages assessed as stimulation of TNF alpha release measured for 4 hrs by ELISA based assay relative to diprovocim-1; assay type: cell-based; parameters: Activity: concentration or dose not given beside the values
Summary of the method: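 THP-1 cells differentiated with 100 nM PMA in RPMI/10% FBS for 24 h, washed, then rested 24 h in fresh medium. Seeded at 0.5 × 10⁵ cells/well and exposed to graded compound concentrations for 4 h, with final DMSO held at 0.1%. LPS served as positive control and DMSO as negative control. Supernatant human TNF-α was read by ELISA. EC50 from duplicate means.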

[1] = molecular target: Toll-like receptor 1/2 (Mus musculus) (UniProt Q9QUN7+Q9EPQ1); assay: Agonist activity at TLR1/TLR2 in wild type C57BL/6J mouse macrophages assessed as stimulation of TNF alpha release measured for 4 hrs by ELISA based assay relative to diprovocim-1; assay type: cell-based; parameters: Activity: concentration or dose not given beside the values; conditions: Macrophage, filed as agonist
Summary of the method: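 Thioglycolate-elicited peritoneal macrophages from wild type C57BL/6J mice, harvested by PBS lavage 4 d after i.p. 4% thioglycolate. Cultured in DMEM/10% FBS at 37 °C, 5% CO2, seeded at 1 × 10⁵ cells/well and exposed to graded compound concentrations for 4 h, with final DMSO ≤0.5% held constant. LPS served as positive control. Supernatant mouse TNF-α was read by ELISA. EC50 from duplicate means.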

Row | SMILES | Activity (Toll-like receptor 1/2; filed as agonist) [%] | Activity [1] [%] | Activity (Toll-like receptor 1/2) [%]
1 | O=C(CNC(=O)c1ccc(C(=O)O)cc1)OCCCCCCCCCCCCNC(=O)[C@@H]1CN(C(=O)c2ccc(C(=O)N3C[C@@H](C(=O)N[C@H]4C[C@@H]4c4ccccc4)[C@H](C(=O)N[C@H]4C[C@@H]4c4ccccc4)C3)cc2)C[C@H]1C(=O)N[C@H]1C[C@@H]1c1ccccc1 | 100 | 60 | 
2 | Nc1ccc(CCCCCCCCNC(=O)[C@@H]2CN(C(=O)c3ccc(C(=O)N4C[C@@H](C(=O)N[C@H]5C[C@@H]5c5ccccc5)[C@H](C(=O)N[C@H]5C[C@@H]5c5ccccc5)C4)cc3)C[C@H]2C(=O)N[C@H]2C[C@@H]2c2ccccc2)cc1 | 100 | 250 | 
3 | C#CCCCCCCCCCCCCNC(=O)[C@@H]1CN(C(=O)c2ccc(C(=O)N3C[C@@H](C(=O)N[C@H]4C[C@@H]4c4ccccc4)[C@H](C(=O)N[C@H]4C[C@@H]4c4ccccc4)C3)cc2)C[C@H]1C(=O)N[C@H]1C[C@@H]1c1ccccc1 | 120 | 180 | 
4 | Nc1ccc(C(=O)OCCCCCCCCCCCCNC(=O)[C@@H]2CN(C(=O)c3ccc(C(=O)N4C[C@@H](C(=O)N[C@H]5C[C@@H]5c5ccccc5)[C@H](C(=O)N[C@H]5C[C@@H]5c5ccccc5)C4)cc3)C[C@H]2C(=O)N[C@H]2C[C@@H]2c2ccccc2)cc1 | 100 | 300 | 
5 | CN(C)CC(=O)OCCCCCCCCCCCCNC(=O)[C@@H]1CN(C(=O)c2ccc(C(=O)N3C[C@@H](C(=O)N[C@H]4C[C@@H]4c4ccccc4)[C@H](C(=O)N[C@H]4C[C@@H]4c4ccccc4)C3)cc2)C[C@H]1C(=O)N[C@H]1C[C@@H]1c1ccccc1 | 100 | 140 | 
6 | O=C(CNC(=O)OCC(Cl)(Cl)Cl)OCCCCCCCCCCCCNC(=O)[C@@H]1CN(C(=O)c2ccc(C(=O)N3C[C@@H](C(=O)N[C@H]4C[C@@H]4c4ccccc4)[C@H](C(=O)N[C@H]4C[C@@H]4c4ccccc4)C3)cc2)C[C@H]1C(=O)N[C@H]1C[C@@H]1c1ccccc1 | 100 | 300 | 
7 | [N-]=[N+]=NCCCCCCCCCCCCNC(=O)[C@@H]1CN(C(=O)c2ccc(C(=O)N3C[C@@H](C(=O)N[C@H]4C[C@@H]4c4ccccc4)[C@H](C(=O)N[C@H]4C[C@@H]4c4ccccc4)C3)cc2)C[C@H]1C(=O)N[C@H]1C[C@@H]1c1ccccc1 |  | 50 | 30
8 | O=C(CNC(=O)OCc1ccccc1)OCCCCCCCCCCCCNC(=O)[C@@H]1CN(C(=O)c2ccc(C(=O)N3C[C@@H](C(=O)N[C@H]4C[C@@H]4c4ccccc4)[C@H](C(=O)N[C@H]4C[C@@H]4c4ccccc4)C3)cc2)C[C@H]1C(=O)N[C@H]1C[C@@H]1c1ccccc1 | 100 | 410 | 
9 | [N-]=[N+]=NCC(=O)OCCCCCCCCCCCCNC(=O)[C@@H]1CN(C(=O)c2ccc(C(=O)N3C[C@@H](C(=O)N[C@H]4C[C@@H]4c4ccccc4)[C@H](C(=O)N[C@H]4C[C@@H]4c4ccccc4)C3)cc2)C[C@H]1C(=O)N[C@H]1C[C@@H]1c1ccccc1 | 100 | 120 | 
10 | O=C(CNC(=O)C(=O)O)OCCCCCCCCCCCCNC(=O)[C@@H]1CN(C(=O)c2ccc(C(=O)N3C[C@@H](C(=O)N[C@H]4C[C@@H]4c4ccccc4)[C@H](C(=O)N[C@H]4C[C@@H]4c4ccccc4)C3)cc2)C[C@H]1C(=O)N[C@H]1C[C@@H]1c1ccccc1 | 120 | 250 | 
11 | O=C(O)c1ccc(C(=O)OCCCCCCCCCCCCNC(=O)[C@@H]2CN(C(=O)c3ccc(C(=O)N4C[C@@H](C(=O)N[C@H]5C[C@@H]5c5ccccc5)[C@H](C(=O)N[C@H]5C[C@@H]5c5ccccc5)C4)cc3)C[C@H]2C(=O)N[C@H]2C[C@@H]2c2ccccc2)cc1 | 100 | 120 | 
12 | CC(C)(C)OC(=O)NCC(=O)NCC(=O)OCCCCCCCCCCCCNC(=O)[C@@H]1CN(C(=O)c2ccc(C(=O)N3C[C@@H](C(=O)N[C@H]4C[C@@H]4c4ccccc4)[C@H](C(=O)N[C@H]4C[C@@H]4c4ccccc4)C3)cc2)C[C@H]1C(=O)N[C@H]1C[C@@H]1c1ccccc1 | 110 | 110 | 
13 | CC(C)(C)OC(=O)N[C@@H](CCC(=O)OCc1ccccc1)C(=O)OCCCCCCCCCCCCNC(=O)[C@@H]1CN(C(=O)c2ccc(C(=O)N3C[C@@H](C(=O)N[C@H]4C[C@@H]4c4ccccc4)[C@H](C(=O)N[C@H]4C[C@@H]4c4ccccc4)C3)cc2)C[C@H]1C(=O)N[C@H]1C[C@@H]1c1ccccc1 | 100 | 210 | 
14 | CC(C)(C)OC(=O)Nc1ccc(C(=O)OCCCCCCCCCCCCNC(=O)[C@@H]2CN(C(=O)c3ccc(C(=O)N4C[C@@H](C(=O)N[C@H]5C[C@@H]5c5ccccc5)[C@H](C(=O)N[C@H]5C[C@@H]5c5ccccc5)C4)cc3)C[C@H]2C(=O)N[C@H]2C[C@@H]2c2ccccc2)cc1 | 90 | 540 | 
15 | Cc1ccc(S(=O)(=O)n2cnc(C[C@H](NC(=O)OC(C)(C)C)C(=O)OCCCCCCCCCCCCNC(=O)[C@@H]3CN(C(=O)c4ccc(C(=O)N5C[C@@H](C(=O)N[C@H]6C[C@@H]6c6ccccc6)[C@H](C(=O)N[C@H]6C[C@@H]6c6ccccc6)C5)cc4)C[C@H]3C(=O)N[C@H]3C[C@@H]3c3ccccc3)c2)cc1 | 90 | 110 | 
16 | CC(C)(C)OC(=O)N[C@@H](Cc1ccccc1)C(=O)OCCCCCCCCCCCCNC(=O)[C@@H]1CN(C(=O)c2ccc(C(=O)N3C[C@@H](C(=O)N[C@H]4C[C@@H]4c4ccccc4)[C@H](C(=O)N[C@H]4C[C@@H]4c4ccccc4)C3)cc2)C[C@H]1C(=O)N[C@H]1C[C@@H]1c1ccccc1 | 100 | 220 | 
17 | NC(=O)CCCCCCCCCCCNC(=O)[C@@H]1CN(C(=O)c2ccc(C(=O)N3C[C@@H](C(=O)N[C@H]4C[C@@H]4c4ccccc4)[C@H](C(=O)N[C@H]4C[C@@H]4c4ccccc4)C3)cc2)C[C@H]1C(=O)N[C@H]1C[C@@H]1c1ccccc1 | 110 | 120 | 
18 | O=C(CNC(=O)C(F)(F)F)OCCCCCCCCCCCCNC(=O)[C@@H]1CN(C(=O)c2ccc(C(=O)N3C[C@@H](C(=O)N[C@H]4C[C@@H]4c4ccccc4)[C@H](C(=O)N[C@H]4C[C@@H]4c4ccccc4)C3)cc2)C[C@H]1C(=O)N[C@H]1C[C@@H]1c1ccccc1 | 100 | 100 | 

Results, then the molecule that gave them:

Row | Activity (Toll-like receptor 1/2; filed as agonist) [%] | Activity [1] [%] | Activity (Toll-like receptor 1/2) [%] | SMILES
19 | 100 | 140 |  | CC(C)(C)OC(=O)CCOCCOCCOCCNC(=O)CCCCCCCCCCCNC(=O)[C@@H]1CN(C(=O)c2ccc(C(=O)N3C[C@@H](C(=O)N[C@H]4C[C@@H]4c4ccccc4)[C@H](C(=O)N[C@H]4C[C@@H]4c4ccccc4)C3)cc2)C[C@H]1C(=O)N[C@H]1C[C@@H]1c1ccccc1
20 | 80 | 200 |  | C[C@H](NC(=O)OC(C)(C)C)C(=O)OCCCCCCCCCCCCNC(=O)[C@@H]1CN(C(=O)c2ccc(C(=O)N3C[C@@H](C(=O)N[C@H]4C[C@@H]4c4ccccc4)[C@H](C(=O)N[C@H]4C[C@@H]4c4ccccc4)C3)cc2)C[C@H]1C(=O)N[C@H]1C[C@@H]1c1ccccc1
21 | 90 | 110 |  | CC(C)(C)OC(=O)/C=C/C(=O)NCC(=O)OCCCCCCCCCCCCNC(=O)[C@@H]1CN(C(=O)c2ccc(C(=O)N3C[C@@H](C(=O)N[C@H]4C[C@@H]4c4ccccc4)[C@H](C(=O)N[C@H]4C[C@@H]4c4ccccc4)C3)cc2)C[C@H]1C(=O)N[C@H]1C[C@@H]1c1ccccc1
22 | 100 | 140 |  | O=C(CO)OCCCCCCCCCCCCNC(=O)[C@@H]1CN(C(=O)c2ccc(C(=O)N3C[C@@H](C(=O)N[C@H]4C[C@@H]4c4ccccc4)[C@H](C(=O)N[C@H]4C[C@@H]4c4ccccc4)C3)cc2)C[C@H]1C(=O)N[C@H]1C[C@@H]1c1ccccc1
23 | 110 | 110 |  | CC(C)(C)C(=O)NCC(=O)OCCCCCCCCCCCCNC(=O)[C@@H]1CN(C(=O)c2ccc(C(=O)N3C[C@@H](C(=O)N[C@H]4C[C@@H]4c4ccccc4)[C@H](C(=O)N[C@H]4C[C@@H]4c4ccccc4)C3)cc2)C[C@H]1C(=O)N[C@H]1C[C@@H]1c1ccccc1
24 | 100 | 110 |  | O=C(O)CCCCCCCCCCCNC(=O)[C@@H]1CN(C(=O)c2ccc(C(=O)N3C[C@@H](C(=O)N[C@H]4C[C@@H]4c4ccccc4)[C@H](C(=O)N[C@H]4C[C@@H]4c4ccccc4)C3)cc2)C[C@H]1C(=O)N[C@H]1C[C@@H]1c1ccccc1
25 | 90 | 150 |  | CC(C)(C)OC(=O)NCCOCCOCCOCCOCCC(=O)OCCCCCCCCCCCCNC(=O)[C@@H]1CN(C(=O)c2ccc(C(=O)N3C[C@@H](C(=O)N[C@H]4C[C@@H]4c4ccccc4)[C@H](C(=O)N[C@H]4C[C@@H]4c4ccccc4)C3)cc2)C[C@H]1C(=O)N[C@H]1C[C@@H]1c1ccccc1
26 | 100 | 120 |  | COC(=O)NCC(=O)OCCCCCCCCCCCCNC(=O)[C@@H]1CN(C(=O)c2ccc(C(=O)N3C[C@@H](C(=O)N[C@H]4C[C@@H]4c4ccccc4)[C@H](C(=O)N[C@H]4C[C@@H]4c4ccccc4)C3)cc2)C[C@H]1C(=O)N[C@H]1C[C@@H]1c1ccccc1
27 | 100 | 220 |  | CC(C)(C)OC(=O)NC1(C(=O)OCCCCCCCCCCCCNC(=O)[C@@H]2CN(C(=O)c3ccc(C(=O)N4C[C@@H](C(=O)N[C@H]5C[C@@H]5c5ccccc5)[C@H](C(=O)N[C@H]5C[C@@H]5c5ccccc5)C4)cc3)C[C@H]2C(=O)N[C@H]2C[C@@H]2c2ccccc2)CC1
28 | 110 | 200 |  | C[C@@H](NC(=O)OC(C)(C)C)C(=O)OCCCCCCCCCCCCNC(=O)[C@@H]1CN(C(=O)c2ccc(C(=O)N3C[C@@H](C(=O)N[C@H]4C[C@@H]4c4ccccc4)[C@H](C(=O)N[C@H]4C[C@@H]4c4ccccc4)C3)cc2)C[C@H]1C(=O)N[C@H]1C[C@@H]1c1ccccc1
